# System: zebrafish embryos
# Test: Effects of the fluorogens on zebrafish embryogenesis
# Format: in vivo
# In short: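 Wild-type AB zebrafish embryos were raised at 28°C and staged as hours postfertilization. Fluorogen exposure started at 50% epiboly, either as a 1 h pulse or continuously overnight to 24 hpf. At 48 hpf, embryos were examined by brightfield microscopy and scored into three classes: no defect, axis defects, or dead.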
# [1] = 5 μM fluorogen during 1 hour at 50% epiboly
# [2] = 5 μM fluorogen overnight from 50% epiboly to 24 hpf
compound,measurement,setting,value
"COc1cc(C=C2SC(=S)NC2=O)cc(OC)c1O [HBR-3,5DOM, 4-hydroxy-3,5-dimethoxybenzylidene rhodanine]",effects on embryos scored at 48 hpf,[1],No deleterious effects
same,effects on embryos scored at 48 hpf,[2],No deleterious effects
"Cc1cc(C=C2SC(=S)NC2=O)ccc1O [HMBR, 4-hydroxy-3-methylbenzylidene rhodanine]",effects on embryos scored at 48 hpf,[1],No deleterious effects
same,effects on embryos scored at 48 hpf,[2],No deleterious effects

# Source: article PMC7610487 (Nature chemical biology, 2020)
